# Screening results from PubChem BioAssay.
# hDAT+cocaine – modulates human dopamine transporter uptake under cocaine | LLC-PK1 hDAT cells, [14C]-dopamine uptake with cocaine IC80; actives deviate in either direction | B-score at 10 µM | 110,000 tested, 1.3% active;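 active = Z score or B-score, a plate-position-corrected score, falls beyond the plate's 99.7% confidence bounds, in either direction; inactive = both scores lie inside the 99.7% bounds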;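 note: scored against the spread of the other compound wells on the same plate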
# BAP1 block – blocks human BAP1 ubiquitin-AMC hydrolysis; recombinant BAP1, Ub-AMC hydrolysis fluorescence kinetic; active compounds read low; calls only at 20 µM; 72,000 tested, 0.48% active; AID 436;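 active = activity remaining at or below 50% of control, provided the compound also passes the data quality filters; inactive = the rest, including low values that fail the filters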;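 note: 100% = DMSO wells rate and 0% = substrate alone blank rate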
# HEK293 NFkB inh – inhibitors of the PMA/ionomycin-induced NF-kB reporter in HEK293 cells; HEK-293 NF-kB luciferase reporter, luminescence; inhibition, % at 3 µM; 62,000 tested, 0.21% active; AID 465;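 active = inhibition above the mean of all tested compounds plus 3 SD, cut at about 40% in these data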;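 note: 0% = stimulated DMSO wells and 100% = 10 µM reference inhibitor 5653914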
#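 Reagent: PMA plus ionomycin mix as NF-kB-activating stimulus. Assay system: NF-kB luciferase reporter HEK-293 cells. Technique: luminescence from luciferase substrate reagent. Incubation: 1 h compound pre-incubation, 16 h PMA/ionomycin at 37 °C. Benchmarks: DMSO only as uninhibited control, 10 µM reference inhibitor as full inhibition. Repeats: tested once.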
# D1 mod – allosteric modulators of human D1 dopamine receptor. HEK293 D1, CRE-luciferase, dopamine EC30 potentiation; actives deviate in either direction. 58,000 tested, 5.9% active. B-score at 10 µM. P21728. AID 641;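 active = luminescence count or its row- and column-corrected plate score outside the 99.7% band of the plate's sample wells, on either side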
# Target sequence (P21728 whole entry, looked up): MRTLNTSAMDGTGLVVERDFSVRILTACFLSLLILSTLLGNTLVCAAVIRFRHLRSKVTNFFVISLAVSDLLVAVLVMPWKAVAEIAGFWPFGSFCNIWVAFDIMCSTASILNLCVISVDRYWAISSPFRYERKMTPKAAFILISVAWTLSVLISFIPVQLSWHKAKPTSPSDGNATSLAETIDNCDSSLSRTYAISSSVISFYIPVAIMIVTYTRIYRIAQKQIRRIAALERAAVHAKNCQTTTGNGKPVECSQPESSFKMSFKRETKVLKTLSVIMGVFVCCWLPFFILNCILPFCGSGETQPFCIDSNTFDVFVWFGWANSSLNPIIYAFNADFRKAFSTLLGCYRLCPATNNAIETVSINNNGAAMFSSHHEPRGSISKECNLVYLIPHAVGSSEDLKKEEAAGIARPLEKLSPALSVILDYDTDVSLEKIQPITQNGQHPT
# M1 ag – activates the M1 muscarinic receptor | CHO-M1 cells, Fluo-4 calcium fluorescence, agonist mode; active compounds read high | B-score at 10 µM | 64,000 tested, 3% active;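 active = fluorescence rise, raw or as B-score row- and column-corrected plate score, outside the 99.7% band of its plate's samples, either direction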
# M1 antagonist – blocks the rat M1 muscarinic receptor response to acetylcholine; P08482; CHO-M1 cells, Fluo-4 calcium, ACh EC80 antagonist mode; active compounds read low; B-score at 10 µM; 64,000 tested, 3.4% active;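 active = calcium fluorescence response, raw or row-and-column corrected B-score, differing from the plate sample mean either way at a set confidence level, mostly lower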
# * = called active by the depositor; i = inactive; · = no result shown; + = active, no number. This is a sample that favours compounds with a hit; in the whole collection about 7.2% have one here.
SMILES,hDAT+cocaine,BAP1 block,HEK293 NFkB inh,D1 mod,M1 ag,M1 antagonist
c1ccc(-c2nc(N3CCCCCC3)c3ccccc3n2)nc1,2.1*,i,11,2.9,-1.6,-1.6
CC1CCN(c2ccc([N+](=O)[O-])c(NCCOc3ccc(F)cc3)c2)CC1,·,i,·,·,·,·
CCOC(=O)c1c(C)n(C)c2ccc(OCC(O)CN3C(=O)c4ccccc4S3(=O)=O)cc12 (stereo not given),0.54,i,1,-0.032,7.2*,-0.81
CCC(c1nnnn1Cc1ccccc1)N(Cc1ccco1)Cc1cc2cc(OC)ccc2[nH]c1=O (stereo not given),3.4*,·,13,·,0.5,-0.83
Cc1ccc2c(COC(=O)C3=COCCO3)cc(=O)oc2c1,-0.18,i,-30,-4.8*,-1.4,0.02
COc1ccccc1N/C(=N/S(=O)(=O)c1ccc(Cl)cc1)c1ccccc1,-1.2,·,·,·,·,·
COc1ccccc1N1CCN(CCCNC(=O)Nc2ccccc2)CC1,-0.058,i,7,-4.8*,0.29,0.18
CN(C)c1ccc(-c2nn3c(-c4ccncc4)nnc3s2)cc1,·,i,-5,2.5,-0.66,-0.0021
CC1(C)Nc2ccccc2N(CCC(=O)N2CCOCC2)C1=O,1.6*,i,-1,0.55,-0.79,0.28
CCOC(=O)Cn1cc(-c2ccc([N+](=O)[O-])cc2)nc1SCc1ccccc1,·,i,·,·,·,·
Cc1cc2nn(-c3ccccc3)nc2cc1NC(=O)c1ccc(-c2ccc([N+](=O)[O-])cc2)o1,·,i,·,·,·,·
CCCn1c(SCC(=O)N2CCCC2)nc2c1c(=O)n(C)c(=O)n2C,0.047,i,6,·,-0.81,-0.64
CN(Cc1ccccc1)Cc1nc2c(c(=O)n(C)c(=O)n2C)n1Cc1ccc(Cl)cc1,0.12,i,-2,-0.64,-0.47,-0.22
CCOC(=O)c1c(NC(=O)c2ccc(C(=O)c3ccccc3)cc2)sc2c1CCCC2,·,i,·,·,·,·
Brc1ccc2c(c1)c1nc3ccccc3nc1n2CCN1CCOCC1,·,i,2,4.3*,-0.58,0.32
CC1CCCCN1Cc1nc2c(c(=O)n(C)c(=O)n2C)n1Cc1c(F)cccc1Cl (stereo not given),0.74,i,17,·,-0.6,0.0073
Cc1ccc(-c2csc(NC(=O)CSc3nc(C)cc(=O)[nH]3)n2)cc1,2.3*,·,·,·,·,·
COc1ccccc1N1CCN(CCOc2c(OC)cccc2OC)CC1,-0.23,i,·,·,1.4,2.5*
COC(=O)c1ccccc1NC(=O)Cn1c(SC)c(F)cnc1=O,-0.13,i,9,-0.026,0.28,1*
CC1=CC(c2ccc(Cl)cc2)n2nc(NC(=O)c3ccccc3)nc2N1 (stereo not given),0.099,·,·,·,·,·
NC1=NC[C@H](Cc2ccc(O)cc2)N1CCCCC1CCCCC1,-4.1*,·,·,·,·,·
CC1(C)Cc2c(sc3nc(-c4cccs4)n(N)c(=O)c23)CO1,-0.61,·,-15,-1.1,5*,-1.8*
O=C(Nc1c2c(nn1-c1ccc(Oc3ccccc3)cc1)CSC2)c1ccco1,·,i,·,·,·,·
Cc1cccn2c(=O)c3cc(C(=O)NCCN4CCOCC4)c(=N)n(CCc4ccccc4)c3nc12,·,·,20,-0.72,0.47,-1.1
CCC(C)(C)n1nnnc1CN1CCC(NC(=O)c2ccc(Br)cc2)CC1,1.8*,·,·,·,·,·
SMILES,hDAT+cocaine,BAP1 block,HEK293 NFkB inh,D1 mod,M1 ag,M1 antagonist
CC1=C(C(=O)OCc2ccccc2)C(c2ccccc2OS(=O)(=O)c2ccc(C)cc2)NC(=O)N1CCCC(=O)O (stereo not given),2.5*,·,·,·,·,·
O=C(C1CCC1)N1CCc2cc(S(=O)(=O)N3CCc4ccccc4C3)ccc21,-0.63,i,-4,1.9,-0.094,-0.19
c1cncc(-c2cc(-c3ccncc3)nc3ccc4ccccc4c23)c1,·,i,·,·,·,·
Cc1cc(C)n(-c2nc(SCCN(C)C)c3c4c(sc3n2)CCCC4)n1,3*,·,·,·,·,·
CC1CCC(C(=O)Oc2ccc(Br)cc2)CC1 (stereo not given),·,i,·,·,·,·
CC1=C(C(=O)OCCCCl)C(c2ccc(C)cc2)NC(=O)N1 (stereo not given),·,i,·,·,·,·
CN1CCN(S(=O)(=O)c2ccc(NC(=O)c3ccc(Br)s3)cc2)CC1,0.29,i,4,-3.9*,-0.39,-1.2
CC1CCc2ccccc2N1C(=O)c1cccs1 (stereo not given),-7.3*,i,11,·,0.72,0.26
CCOC(=O)c1c(NC(=O)c2ccccc2F)sc(C(=O)Nc2ccc3c(c2)OCO3)c1C,·,i,·,·,·,·
COc1ccc(-c2nn3c(-c4ccccn4)nnc3s2)cc1OC,1.1,i,·,·,2.7,-0.25
Nc1ccc(C(=O)Nc2nc3ccccc3s2)cc1,0.42,·,·,-6.6*,0.18,-0.37
Cc1cccc(NC(=O)CC2SC(=NC3CCCCC3)NC2=O)c1 (stereo not given),1.8,·,11,-0.099,-0.74,0.46
C=CCn1c(=N)n(CCO)c2ccccc21,·,i,·,·,·,·
Cc1ccc(NC(=O)c2cccc(C(=O)Nc3ccc(C)cc3[N+](=O)[O-])n2)c([N+](=O)[O-])c1,·,i,·,·,·,·
CCCN1CCCc2cc(CN(CCCN3CCOCC3)C(=O)Nc3ccc(OCC)cc3)ccc21,2.7*,·,·,·,·,·
Cn1c(/N=C/c2cccs2)nc2ccccc21,0.12,i,1,0.043,1.2,-0.27
CNC(=O)c1c(C)nc(SCC(=O)NCc2ccc(OC)cc2)c(C#N)c1-c1ccco1,·,i,20,-2.9*,0.3,-0.32
Cc1cccc(N=c2oc3ccccc3cc2-c2nc3ccccc3[nH]2)c1,·,i,·,·,·,·
O=C(NC(Cc1c[nH]c2ccccc12)C(=O)O)c1ccco1 (stereo not given),-9.5*,·,·,·,·,·
CCOC(=O)N1CCC(NC(=O)c2cc3c(-c4ccc(OC)c(OC)c4)nn(C)c3s2)CC1,-0.52,i,24,-2.4,3.2,-0.68
CCOC(=O)C1CCN(C(=O)COc2ccc(Cl)cc2Cl)CC1,-0.54,i,16,-0.36,-0.075,-0.14
O=C(Cn1ncc2c3ccccc3n(Cc3ccc(F)cc3)c2c1=O)N1CCN(c2ncccn2)CC1,2.8*,·,·,·,·,·
CC(=O)c1ccc(Oc2ncnc3sccc23)c(CN2CCOCC2)c1,-7.9*,i,12,-1.2,-2.8*,0.029
CC12CCC(=O)N1c1c(sc3nc(N4CCOCC4)c4c(c13)CCCC4)C(=O)N2 (stereo not given),3.2*,i,·,·,1.3,-0.25
C/C(=C\C(=O)c1ccc(C)o1)Nc1ccc(C(=O)O)cc1C,-1.5,i,18,0.18,0.065,3*
SMILES,hDAT+cocaine,BAP1 block,HEK293 NFkB inh,D1 mod,M1 ag,M1 antagonist
COc1cccc(C2CC(c3cccs3)=NN2C(=O)CSc2nc3c(cnn3-c3ccc(F)cc3)c(=O)[nH]2)c1OC (stereo not given),3*,·,·,·,·,·
Cc1nc(-c2cc3cc(Cl)ccc3oc2=O)cc2c1c(=O)oc1ccc(Cl)cc12,·,i,·,·,·,·
Cc1ccc(C(=O)c2sc3nc(N)c(C#N)c(-c4ccc(C(C)C)cc4)c3c2N)cc1,·,i,·,·,·,·
CCOCCCNC(=O)C(c1ccc(Cl)cc1)N1CCC2(CC1)OCCO2 (stereo not given),-8.5*,·,14,0.35,-0.45,0.0011
CCCCc1ccc(-c2ccc(Br)cc2)nc1,-0.54,·,·,·,·,·
CCCS(=O)(=O)N1CCc2cc(OC)c(OC)cc2C1,-8.2*,i,2,0.15,-0.66,0.21
Cc1nc(=O)c(-c2ccccc2)c(C)n1-c1ccccc1O,-1.3,i,17,-5.6*,2.4,-0.33
